In the library only some 1.9% were active in any assay of this set; here they are far more common.
core dimer inh = blocks dimerization of HCV core protein | TR-FRET GST/Flag-core106 dimerization, 1536-well | inhibition, % at 5 µM | hit rate 0.33% among 300,000 | AID 1899;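 active = inhibition above the mean of all tested compounds plus 3 SD, set per screening campaign, cut at about 45% in these data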
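Assay system – GST-tagged and Flag-tagged HCV core protein residues 1-106 · Quantity – core106 proteins, GST 13.5 nM and Flag 17 nM · Benchmarks – unlabelled core106 and no-GST-core106 wells · Read-out basis – percent inhibition of core106 dimerization signal · Detection – time-resolved FRET, ex 340 nm, em 617 and 671 nm · Schedule – 4 h at 22.5 °C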
VIM-2 inhibitor = inhibitors of Pseudomonas aeruginosa VIM-2 metallo-beta-lactamase | purified VIM-2, nitrocefin hydrolysis, epi-absorbance fluorescence | inhibition, % at 5.6 µM | hit rate 0.89% among 290,000 | AID 1527;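 active = inhibition above the mean of all tested compounds plus 3 SD, cutoff set per screening run, cut at about 7.5% in these data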;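 also: red hydrolysis product quenches plate fluorescence so inhibitors raise well fluorescence; 0% = enzyme with DMSO and 100% = DMSO without enzyme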
NadD block = blocks S. aureus nicotinate mononucleotide adenylyltransferase. purified NadD enzyme, colorimetric absorbance read-out. hit rate 0.78% among 360,000. inhibition, % at 20 µM; in the data active = inhibition above about 26%
IMP-1 inh-1 = blocks Pseudomonas aeruginosa IMP-1 metallo-beta-lactamase; purified IMP-1, nitrocefin hydrolysis, epi-absorbance fluorescence; inhibition, % at 5.6 µM; hit rate 0.45% among 290,000; AID 1556;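 active = inhibition above the mean plus 3 SD of all compounds in the same screening run, cut at about 4.5% in these data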;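 also: 0% = IMP-1 with DMSO and 100% = DMSO wells lacking enzyme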
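System: Purified recombinant IMP-1 metallo-beta-lactamase enzyme | Measured by: Fluorescence quenching readout, ex 480/em 530 nm | Replication: Singlicate | Incubation: 15 min preincubation plus 25 min reaction at 25 °C | Evaluation: Percent inhibition from optical density relative to buffer-blank wells | Benchmarks: DMSO with and without IMP-1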
IMP-1 inh-2 = blocks IMP-1 metallo-beta-lactamase in VIM-2 selectivity screen | purified IMP-1, nitrocefin hydrolysis, epi-absorbance fluorescence | inhibition, % at 5.6 µM | shares compounds with VIM-2 inhibitor | 1,300 tested, under 10 active; call rule not given here;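 also: 0% = enzyme with vehicle and 100% = vehicle without enzyme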
VIM-2 FRET ctr = inhibits VIM-2 in FRET assay to exclude epi-absorbance artifacts. shares compounds with VIM-2 inhibitor. purified VIM-2, CCF2 FRET substrate hydrolysis. inhibition, % at 5.6 µM. hit rate 23% among 1,300;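 active = inhibition above the mean of all tested compounds plus 3 SD, cut at about 19% in these data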;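 also: 0% = VIM-2 plus DMSO and 100% = no enzyme wells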
TEM-1 counter = blocks E. coli TEM-1 beta-lactamase in VIM-2 selectivity screen | hit rate 3% among 1,300 | Purified TEM-1, nitrocefin hydrolysis, epi-absorbance fluorescence | shares compounds with VIM-2 inhibitor | AID 1866 | inhibition, % at 5.6 µM;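 active = inhibition above that campaign's mean inhibition plus 3 SD, cut at about 0.46% in these data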;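 also: 0% = TEM-1 with DMSO and 100% = TEM-1 with 100 µM potassium clavulanate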
Target sequence (P62593 whole entry, looked up): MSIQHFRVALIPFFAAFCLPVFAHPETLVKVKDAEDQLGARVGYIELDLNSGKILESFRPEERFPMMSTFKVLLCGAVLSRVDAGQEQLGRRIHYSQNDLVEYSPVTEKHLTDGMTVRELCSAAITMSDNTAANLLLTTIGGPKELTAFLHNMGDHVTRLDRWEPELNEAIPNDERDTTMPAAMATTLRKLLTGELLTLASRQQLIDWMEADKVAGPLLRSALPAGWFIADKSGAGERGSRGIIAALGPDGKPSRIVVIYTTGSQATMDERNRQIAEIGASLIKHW
VIM-2 inh conf = confirmation of P. aeruginosa VIM-2 metallo-beta-lactamase inhibitors; shares compounds with VIM-2 inhibitor; purified VIM-2, nitrocefin hydrolysis, epi-absorbance; inhibition, % at 5.6 µM; hit rate 96% among 1,300;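 active = inhibition of the VIM-2 beta-lactamase enzyme above about 11% from the earlier first-round screen, limit read from the data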;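 also: 0% = VIM-2 with DMSO and 100% = buffer wells without enzyme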
Starred values were filed as active, the others as inactive; . = no result given.

SMILES	core dimer inh	VIM-2 inhibitor	NadD block	IMP-1 inh-1	IMP-1 inh-2	VIM-2 FRET ctr	TEM-1 counter	VIM-2 inh conf
CCCc1n[nH]c(=S)n1Cc1ccco1	-1.4	16.6*	-6.7	-5.1	-2.0	40.2*	-5.1	24.5*
CCOc1ccccc1N1CCN(C(=O)c2cn(CC3CCCCC3)nn2)CC1	.	-2.8	10.4	-3.3	.	.	.	.
CCOC(=O)N1CCN(S(=O)(=O)N2CCCC(C(=O)NCCCN3CCCCC3CC)C2)CC1 (stereo not drawn)	0.6	0.5	-4.2	-1.6	.	.	.	.
COC(=O)CSc1nc(N)c2c3c(sc2n1)CCCC3	1.4	3.6	3.8	2.0	.	.	.	.
N#CC1=C2SCN(Cc3ccco3)CN2C(=O)CC1c1ccccc1F (stereo not drawn)	0.5	-4.7	1.6	1.8	.	.	.	.
Nc1ccn(CCCNCC(c2ccccc2)c2ccccc2)c(=O)n1	.	.	0.8	.	.	.	.	.
CC1=CCC(C(=O)O)(C(=O)N/N=C/c2cccs2)C(c2ccc(Cl)cc2)C1 (stereo not drawn)	11.2	15.0*	4.0	-0.6	-3.7	0.2	-4.8	4.1
COc1ccc2nc(SCC(=O)N3CCN(c4ccc(F)cc4)CC3)c(C#N)cc2c1	9.9	15.2*	15.1	-2.1	-3.6	12.6	-5.8	41.9*
Cn1nc(-c2ccc(C(=O)N3CCN(CCO)CC3)cc2)c2ccccc2c1=O	-3.7	64.9*	-0.4	-3.9	-3.0	2.0	-6.1	69.2*
O=c1[nH]nc(-c2ccc(NCCO)c([N+](=O)[O-])c2)c2ccccc12	-4.3	24.9*	-2.6	-2.8	-3.4	1.6	-6.7	38.1*
O=C(NCc1ccco1)c1cccn2c(=O)c3sccc3nc12	12.9	19.4*	2.2	-1.8	-1.7	-2.8	-8.0	34.1*
COc1ccc(-n2cnnc2SCC(=O)c2cc(C)n(Cc3cccs3)c2C)cc1	23.1	-2.4	9.6	-0.3	.	.	.	.
CC(=O)Nc1ccc(CN(C)c2c(C)nc3ccc(C(=O)Nc4ccc(Cl)c(Cl)c4)cn23)cc1	.	.	7.7	.	.	.	.	.
S=c1[nH]nc(-c2cccs2)n1Cc1ccccc1	0.1	42.9*	-0.1	-2.2	-1.6	66.9*	-8.6	51.1*
CC(C)Sc1nc(SCC(=O)O)c2c3c(sc2n1)COC(C)(C)C3	7.8	24.2*	1.4	-0.3	-4.1	22.7*	-5.0	8.8*
Cc1cc(/C=C2/C(=O)N(C)C(=S)N2C)c(C)n1C1CC1	11.0	-3.4	5.8	-1.3	.	.	.	.
COc1ccc2cc(C(C)C(=O)N3CCC(C)CC3)ccc2c1 (stereo not drawn)	-4.6	-1.4	-0.8	-3.7	.	.	.	.
Cc1c(N2C(=O)/C(=C\c3cccc4ccccc34)SC2=S)c(=O)n(-c2ccccc2)n1C	19.9	62.1*	42.1*	-3.0	0.4	32.9*	-3.2	29.5*
CCCCOc1ccc(C(=O)Nc2ccc(N3CCN(C)CC3)cc2)cc1	-12.5	0.1	-10.5	-5.4	.	.	.	.
CCC(=O)Nc1cc2c3c(c1)CCN3C(=O)CC2	8.8	-1.7	-0.4	0.0	.	.	.	.
Cc1ccc2c(c1)c(N=NC(N)=O)c(O)n2C	-5.2	12.6*	-2.2	0.7	-3.5	-3.4	-4.4	18.6*
O=C(O)CCN1C(=O)C2CCCCC2C1=O (stereo not drawn)	-5.4	-3.1	-1.4	-3.1	.	.	.	.
Cc1nnc2c3ccccc3c(-c3cccs3)nn12	6.4	28.4*	3.5	-2.3	-3.4	1.0	-5.2	39.7*
CN1CCN(c2ccc(NC(=O)c3ccc4ccccc4c3)cc2)CC1	-6.0	25.2*	-6.0	-0.8	-1.3	-1.1	-6.5	34.3*
O=C(Nn1c(SCc2cccc([N+](=O)[O-])c2)nc2ccccc2c1=O)c1ccccc1	21.7	-1.5	10.3	-0.1	.	.	.	.
SMILES	core dimer inh	VIM-2 inhibitor	NadD block	IMP-1 inh-1	IMP-1 inh-2	VIM-2 FRET ctr	TEM-1 counter	VIM-2 inh conf
CCOC(=O)c1cnc2c(C(F)(F)F)cccc2c1NCCCN1CCOCC1	0.7	20.4*	1.4	-0.5	-2.5	0.8	-6.4	27.2*
COC(=O)c1c(NC(=O)c2ccccc2OC)sc(C(=O)N2CCOCC2)c1C	6.0	14.2*	-0.1	-1.9	-3.3	2.3	-7.3	20.1*
COc1cc(Nc2c3c(nc4ccccc24)CCC3)cc(OC)c1OC	-9.2	1.5	-10.3	-1.8	.	.	.	.
O=C(Nc1ccc(N2CCCCCC2)cc1)c1ccccc1Cl	-4.2	-2.7	11.0	-2.7	.	.	.	.
COc1ccc(-c2cc(C(F)(F)F)n3nc(C(=O)N4CCN5CCCC5C4)cc3n2)cc1OC (stereo not drawn)	9.5	25.7*	-0.6	-0.8	-2.7	0.1	-6.0	40.0*
COc1c(F)c(F)c(C(=O)Nc2ccccc2N2CCN(C(=O)C(C)C)CC2)c(F)c1F	11.4	-2.2	-2.8	-1.2	.	.	.	.
CCOC(=O)c1cnc2c(Cl)cccc2c1NCCCN1CCOCC1	-2.4	19.6*	-4.5	-2.8	-2.9	-1.4	-4.7	28.1*
COc1ccc(/C=C2/SC(=S)N(Cc3ccccc3)C2=O)cc1O	.	0.6	-6.3	0.5	.	.	.	.
O=C(NCc1ccccc1)NC(=O)c1ccncc1	2.7	0.1	-3.0	-2.3	.	.	.	.
CC(=O)Nc1cccc(-c2ccnc3c2CC(C(=O)Nc2cccc(N(C)C)c2)O3)c1 (stereo not drawn)	.	.	6.6	.	.	.	.	.
CCN1CCN(c2ccc(NC(=O)c3ccc(Cl)c(N4CCCC4=O)c3)cc2)CC1	-16.7	25.9*	5.2	-4.1	-2.0	-0.6	-5.0	42.3*
c1csc(Cc2nn3c(-c4n[nH]c5c4CCC5)nnc3s2)c1	41.6	13.1*	15.4	-0.5	-2.3	5.3	-7.3	21.7*
S=c1[nH]nc(C2CC2)n1Cc1ccccc1	-2.5	47.5*	1.8	-3.7	-3.4	75.0*	-6.7	61.5*
Cc1oc2c(C)c3oc(=O)c(CCC(=O)NCCCn4ccnc4)c(C)c3cc2c1C	-3.7	24.4*	9.5	0.5	-2.3	-10.4	-7.8	30.4*
COc1ccc(C(=O)Nc2ccc(N3CCN(C)CC3)cc2)cc1	-13.2	15.5*	-4.2	-6.2	-2.0	1.6	-1.6	25.7*
O=C(Nc1ccc(N2CCOCC2)cc1)c1ccc(Br)o1	8.7	-2.4	-1.0	-2.8	.	.	.	.
O=C(Cc1ccc(Br)cc1)N1CCOCC1	-15.7	-3.3	-6.6	-6.3	.	.	.	.
CCN1CCN(CC(O)COc2ccc3c(C)cc(=O)oc3c2)CC1 (stereo not drawn)	-1.7	15.5*	-11.5	0.1	-3.6	1.0	-6.5	23.4*
CN1CCN(C(=O)c2ccc(-c3nn(C)c(=O)c4ccccc34)cc2)CC1	-2.3	69.8*	-0.7	-3.8	-0.9	-8.2	1.5*	79.3*
Cc1cc(C)n2nc(SCc3ccccc3)nc2n1	2.5	-0.8	-0.4	-1.1	.	.	.	.

Screening data deposited in PubChem by several laboratories.
